Published values pooled from the literature.
Compare with care: the assays were run in different laboratories.
Target: Serine/threonine-protein kinase pim-3 (PIM3, Homo sapiens, UniProt Q86V86)

C=CC(=O)N1CCC([C@@H]2CCNc3c(C(N)=O)c(-c4ccc(Oc5ccccc5)cc4)nn32)CC1  inhibition (enzyme activity, inhibitor; 1 µM): 2%
CC(C)S(=O)(=O)c1ccc2nccc(Nc3ccc4sc(C5CCCC5)nc4c3)c2c1  activity vs control (enzyme activity, inhibitor; 1 µM): 104%
C1=C/COCc2cc(ccc2OCCN2CCCC2)Nc2nccc(n2)-c2cccc(c2)COC/1  remaining binding (binding; 0.1 µM): 97%
CCCCC(=O)Nc1ccc(-c2ccc3ncn(CCC)c(=O)c3c2)cn1  remaining binding (binding, competition with immobilised ligand; 0.5 µM): 93%
COc1ccc2[nH]c3c4[nH]c5ccc(OC)cc5c4c4c(c3c2c1)C(=O)NC4=O  remaining binding (binding; 1 µM): 2.6%
N#Cc1ccc(NC(=O)Nc2ccccc2)cc1  remaining binding (cell-free assay, competition with immobilised ligand; 25 µM): 74%
C[C@H]1CC[C@H](n2c3cnccc3c3cnc(Nc4ccc5c(n4)CCN(C(=O)CO)C5)nc32)CC1  remaining signal (cell-free assay; 1 µM): 31%
C#Cc1cnc(Nc2ccnc(CO)c2)nc1Nc1ccccc1S(C)(=O)=NC#N (stereo not shown)  remaining signal (cell-free assay; 1 µM): 80%
COc1ccc2oc(-c3ccc4nc(N)oc4c3)c/c(=N\c3ccccc3NC(=O)CCN)c2c1  remaining binding (binding; 1 µM): 110%
C=CC(=O)N1CCC[C@@H](n2nc(-c3ccc(Oc4ccccc4)cc3)c3c(N)ncnc32)C1  inhibition (enzyme activity, inhibitor; 1 µM): 0%
